Measured values taken from ChEMBL document CHEMBL1135458, “Discovery and biological evaluation of a new family of potent modulators of multidrug resistance: reversal of multidrug resistance of mouse lymphoma cells by new natural jatrophane diterpenoids isolated from Euphorbia species” (2002).

Tests used:
Assay type in all cases: functional
Lymphoma cell line [1] = assay: Ability to reverse the multidrug resistance (MDR) of mouse Lymphoma cells, fluorescence activity ratio at 20 ug/mL.
Method in brief: (§1)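 Rhodamine 123 accumulation by flow cytometry. MDR1-transduced L5178 mouse lymphoma cells and parental L5178Y cells at 2 × 10^6/mL in serum-free McCoy's 5A. Compound from DMSO stock for 10 min at room temperature, then 5.2 µM rhodamine 123 for 20 min at 37 °C, with two washes. Activity ratio: treated/untreated fluorescence of MDR cells divided by treated/untreated fluorescence of parental cells.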

Lymphoma cell line [2] = assay: Ability to reverse the multidrug resistance (MDR) of mouse Lymphoma cells, by Granulation (SSC) at 2 ug/mL.
Method in brief: (§2)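 L5178 mouse T-cell lymphoma cells carrying the MDR1 gene (via pHa MDR1/A retrovirus, kept under 60 ng/mL colchicine), with the L5178Y parent line. Cells grown in McCoy's 5A with 10% heat-inactivated horse serum. Cells at 2 × 10^6/mL in serum-free medium were given compound (1.0 mg/mL DMSO stock) for 10 min at room temperature. Rhodamine 123 (5.2 µM final) was then added for 20 min at 37 °C. Cells were washed twice, resuspended in PBS, and read by flow cytometry for FSC, SSC and FL-1.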

Lymphoma cell line [3] = assay: Ability to reverse the multidrug resistance (MDR) of mouse Lymphoma cells, FL-1at 20 ug/mL; design: reference not given here; method in brief: as §2
Lymphoma cell line [4] = assay: Ability to reverse the multidrug resistance (MDR) of mouse Lymphoma cells, FL-1at 2 ug/mL; design: reference not given here; method in brief: as §2
Lymphoma cell line [5] = assay: Ability to reverse the multidrug resistance (MDR) of mouse Lymphoma cells, by shrinkage (FSC) at 2 ug/mL.; method in brief: as §2
Lymphoma cell line [6] = assay: Ability to reverse the multidrug resistance (MDR) of mouse Lymphoma cells, fluorescence activity ratio at 2 ug/mL.; method in brief: as §1
Lymphoma cell line [7] = assay: Ability to reverse the multidrug resistance (MDR) of mouse Lymphoma cells, by Granulation (SSC) at 20 ug/mL.; method in brief: as §2
Lymphoma cell line [8] = assay: Ability to reverse the multidrug resistance (MDR) of mouse Lymphoma cells, by shrinkage (FSC) at 20 ug/mL.; method in brief: as §2
Lymphoma cell line [9] = assay: Ability to reverse the multidrug resistance (MDR) of mouse Lymphoma cells, by Granulation (SSC) at 5 ug/mL.; method in brief: as §2
Lymphoma cell line [10] = assay: Ability to reverse the multidrug resistance (MDR) of mouse Lymphoma cells, fluorescence activity ratio at 5 ug/mL.; method in brief: as §1
Lymphoma cell line [11] = assay: Ability to reverse the multidrug resistance (MDR) of mouse Lymphoma cells, FL-1at 5 ug/mL; method in brief: as §2
Lymphoma cell line [12] = assay: Ability to reverse the multidrug resistance (MDR) of mouse Lymphoma cells, by shrinkage (FSC) at 5 ug/mL.; method in brief: as §2
Lymphoma cell line [13] = assay: Ability to reverse the multidrug resistance (MDR) of mouse Lymphoma cells, by Granulation (SSC) at 4 ug/mL.; method in brief: as §2
Lymphoma cell line [14] = assay: Ability to reverse the multidrug resistance (MDR) of mouse Lymphoma cells, FL-1at 4 ug/mL; method in brief: as §2
Lymphoma cell line [15] = assay: Ability to reverse the multidrug resistance (MDR) of mouse Lymphoma cells, fluorescence activity ratio at 4 ug/mL.; method in brief: as §1
Lymphoma cell line [16] = assay: Ability to reverse the multidrug resistance (MDR) of mouse Lymphoma cells, by shrinkage (FSC) at 4 ug/mL.; method in brief: as §2

`C=C1[C@H](OC(C)=O)[C@@H](O)[C@@H](OC(=O)c2cccnc2)C(C)(C)/C=C/[C@H](C)[C@H](OC(C)=O)[C@@]2(O)C[C@@](C)(OC(C)=O)[C@H](OC(=O)c3ccccc3)[C@@H]2[C@H]1OC(C)=O` showed a Fluorescence activity ratio (Lymphoma cell line [1]) of 71.98, an SSC (Lymphoma cell line [2]) of 301.64 and an FL-1 (Lymphoma cell line [3]) of 878.14. The FL-1 (Lymphoma cell line [4]) was 155.62, the FSC (Lymphoma cell line [5]) was 632.81 and the Fluorescence activity ratio (Lymphoma cell line [6]) was 12.75. For the same compound, the SSC (Lymphoma cell line [7]) was 291.38 and the FSC (Lymphoma cell line [8]) was 636.35.
`CC(=O)O[C@@H]1[C@@H](OC(C)=O)C(C)(C)/C=C/[C@H](C)C(=O)[C@@]2(OC(C)=O)C[C@@H](C)[C@H](OC(=O)c3ccccc3)/C2=C\[C@](C)(OC(C)=O)[C@@H]1OC(C)=O` was tested, and the Fluorescence activity ratio (Lymphoma cell line [1]) was 16.08, the SSC (Lymphoma cell line [2]) was 238.57 and the FL-1 (Lymphoma cell line [3]) was 965.2. The FL-1 (Lymphoma cell line [4]) was 634.88, the FSC (Lymphoma cell line [5]) was 561.94 and the Fluorescence activity ratio (Lymphoma cell line [6]) was 10.57. It also gave an SSC (Lymphoma cell line [7]) of 228.49 and an FSC (Lymphoma cell line [8]) of 563.73.
For `C=C1[C@H](OC(=O)C(C)C)[C@H](OC(=O)C(C)C)[C@@H](OC(C)=O)C(C)(C)[C@@H]2O[C@H]2[C@@H](C)C(=O)[C@@]2(OC(C)=O)C[C@@](C)(OC(C)=O)[C@H](OC(C)=O)[C@@H]2[C@H]1OC(C)=O`, the Fluorescence activity ratio (Lymphoma cell line [1]) was 3.96, the SSC (Lymphoma cell line [2]) was 165.11 and the FL-1 (Lymphoma cell line [3]) was 34.14. It also gave an FL-1 (Lymphoma cell line [4]) of 31.98, an FSC (Lymphoma cell line [5]) of 659.4 and a Fluorescence activity ratio (Lymphoma cell line [6]) of 3.71. For the same compound, the SSC (Lymphoma cell line [7]) was 176.12 and the FSC (Lymphoma cell line [8]) was 667.76.
Compound `C=C1[C@H](OC(C)=O)CC(=O)C(C)(C)/C=C/[C@@H](C)C(=O)[C@@]2(OC(C)=O)C[C@@](C)(OC(C)=O)[C@H](OC(C)=O)[C@@H]2[C@H]1OC(C)=O` [ESULATIN B] has a Fluorescence activity ratio (Lymphoma cell line [1]) of 7.83, an SSC (Lymphoma cell line [2]) of 313.58 and an FL-1 (Lymphoma cell line [3]) of 95.54. The FL-1 (Lymphoma cell line [4]) was 31.47, the FSC (Lymphoma cell line [5]) was 642.45 and the Fluorescence activity ratio (Lymphoma cell line [6]) was 2.58. For the same compound, the SSC (Lymphoma cell line [7]) was 307.84 and the FSC (Lymphoma cell line [8]) was 631.19.
Work on `CC(=O)O[C@@H]1[C@@H](OC(C)=O)C(C)(C)/C=C/[C@H](C)[C@H](OC(C)=O)[C@@]2(OC(C)=O)C[C@H](C)[C@H](OC(=O)c3ccccc3)/C2=C\[C@](C)(O)[C@@H]1OC(C)=O` yielded a Fluorescence activity ratio (Lymphoma cell line [1]) of 4.86, an SSC (Lymphoma cell line [2]) of 166.49 and an FL-1 (Lymphoma cell line [3]) of 41.9. It also gave an FL-1 (Lymphoma cell line [4]) of 37.12, an FSC (Lymphoma cell line [5]) of 641.56 and a Fluorescence activity ratio (Lymphoma cell line [6]) of 4.31. The SSC (Lymphoma cell line [7]) was 175.29 and the FSC (Lymphoma cell line [8]) was 658.03.
`COc1ccc(CCN(C)CCCC(C#N)(c2ccc(OC)c(OC)c2)C(C)C)cc1OC` (stereo not drawn) [VERAPAMIL] showed an SSC (Lymphoma cell line [9]) of 177.48, a Fluorescence activity ratio (Lymphoma cell line [10]) of 8.27 and an FL-1 (Lymphoma cell line [11]) of 170.3. It also gave an FSC (Lymphoma cell line [12]) of 569.63.
For `C=C1[C@H](OC(C)=O)C[C@@H](OC(C)=O)C(C)(C)/C=C/[C@@H](C)C(=O)[C@@]2(OC(C)=O)C[C@@](C)(OC(C)=O)[C@H](OC(C)=O)[C@@H]2[C@H]1OC(C)=O` [ESULATIN D], the SSC (Lymphoma cell line [2]) was 336.52, the FL-1 (Lymphoma cell line [4]) was 35.43 and the FSC (Lymphoma cell line [5]) was 626.3. The SSC (Lymphoma cell line [13]) was 339.15, the Fluorescence activity ratio (Lymphoma cell line [6]) was 2.47 and the FL-1 (Lymphoma cell line [14]) was 57.73. It also gave a Fluorescence activity ratio (Lymphoma cell line [15]) of 4.03 and an FSC (Lymphoma cell line [16]) of 638.32.
In the case of `CC(=O)O[C@@H]1[C@@H](OC(C)=O)C(C)(C)/C=C/[C@H](C)C(=O)C2(OC(C)=O)C[C@@](C)(O)[C@H](OC(=O)c3ccccc3)/C2=C\[C@](C)(OC(C)=O)[C@@H]1OC(C)=O` (stereo partly drawn), the Fluorescence activity ratio (Lymphoma cell line [1]) is reported as 12.73, the SSC (Lymphoma cell line [2]) is reported as 235.31 and the FL-1 (Lymphoma cell line [3]) is reported as 764.3. The FL-1 (Lymphoma cell line [4]) was 525.32, the FSC (Lymphoma cell line [5]) was 558.57 and the Fluorescence activity ratio (Lymphoma cell line [6]) was 8.75. The SSC (Lymphoma cell line [7]) was 231.39 and the FSC (Lymphoma cell line [8]) was 555.8.
With `C=C1[C@H](OC(=O)C(C)C)[C@@H](OC(C)=O)[C@@H](OC(C)=O)C(C)(C)/C=C/[C@@H](C)C(=O)[C@@]2(OC(C)=O)C[C@@](C)(OC(C)=O)[C@H](OC(C)=O)[C@@H]2[C@H]1OC(C)=O` the Fluorescence activity ratio (Lymphoma cell line [1]) was 14.75, the SSC (Lymphoma cell line [2]) was 246.26 and the FL-1 (Lymphoma cell line [3]) was 444.35. It also gave an FL-1 (Lymphoma cell line [4]) of 166.44, an FSC (Lymphoma cell line [5]) of 589.78 and a Fluorescence activity ratio (Lymphoma cell line [6]) of 5.52. The SSC (Lymphoma cell line [7]) was 254.87 and the FSC (Lymphoma cell line [8]) was 620.4.
In the case of `C=C1[C@H](OC(C)=O)[C@@H](OC(C)=O)[C@@H](OC(C)=O)C(C)(C)/C=C/[C@H](C)[C@H](OC(C)=O)[C@@]2(O)C[C@@](C)(OC(C)=O)[C@H](OC(=O)c3ccccc3)[C@@H]2[C@H]1OC(C)=O`, the Fluorescence activity ratio (Lymphoma cell line [1]) is reported as 29.48, the SSC (Lymphoma cell line [2]) is reported as 239.85 and the FL-1 (Lymphoma cell line [3]) is reported as 888.3. The FL-1 (Lymphoma cell line [4]) was 505.23, the FSC (Lymphoma cell line [5]) was 577.39 and the Fluorescence activity ratio (Lymphoma cell line [6]) was 16.77. It also gave an SSC (Lymphoma cell line [7]) of 239.54 and an FSC (Lymphoma cell line [8]) of 587.54.
`CC(=O)O[C@@H]1[C@@H](OC(C)=O)C(C)(C)/C=C/[C@H](C)C(=O)[C@@]2(OC(C)=O)C[C@@H](C)[C@H](OC(=O)c3ccccc3)/C2=C\[C@](C)(O)[C@@H]1OC(C)=O` gave a Fluorescence activity ratio (Lymphoma cell line [1]) of 6.7, an SSC (Lymphoma cell line [2]) of 237.88 and an FL-1 (Lymphoma cell line [3]) of 401.98. The FL-1 (Lymphoma cell line [4]) was 532.78, the FSC (Lymphoma cell line [5]) was 562.62 and the Fluorescence activity ratio (Lymphoma cell line [6]) was 8.87. For the same compound, the SSC (Lymphoma cell line [7]) was 232.7 and the FSC (Lymphoma cell line [8]) was 565.55.
For `C=C1[C@H](OC(C)=O)C[C@@H](OC(=O)c2cccnc2)C(C)(C)/C=C/[C@@H](C)C(=O)[C@@]2(OC(C)=O)C[C@H](C)[C@H](OC(C)=O)[C@@H]2[C@H]1OC(C)=O`, the Fluorescence activity ratio (Lymphoma cell line [1]) was 74.27, the SSC (Lymphoma cell line [2]) was 300.61 and the FL-1 (Lymphoma cell line [3]) was 906.08. For the same compound, the FL-1 (Lymphoma cell line [4]) was 423.87, the FSC (Lymphoma cell line [5]) was 634.95 and the Fluorescence activity ratio (Lymphoma cell line [6]) was 34.74. The SSC (Lymphoma cell line [7]) was 297.54 and the FSC (Lymphoma cell line [8]) was 640.31.
For `CC(=O)O[C@@H]1[C@@H](OC(C)=O)C(C)(C)/C=C/[C@H](C)[C@H](OC(C)=O)[C@@]2(OC(C)=O)C[C@@H](C)[C@H](OC(=O)c3ccccc3)[C@@H]2/C=C(\C)[C@@H]1O`, the Fluorescence activity ratio (Lymphoma cell line [1]) was 34.79, the SSC (Lymphoma cell line [2]) was 165.87 and the FL-1 (Lymphoma cell line [3]) was 299.93. It also gave an FL-1 (Lymphoma cell line [4]) of 180.81, an FSC (Lymphoma cell line [5]) of 653.55 and a Fluorescence activity ratio (Lymphoma cell line [6]) of 20.98. For the same compound, the SSC (Lymphoma cell line [7]) was 167.73 and the FSC (Lymphoma cell line [8]) was 654.67.
Work on `C=C1[C@H](OC(=O)C(C)C)[C@@H](O)[C@@H](OC(C)=O)C(C)(C)/C=C/[C@H](C)[C@H](OC(C)=O)[C@@]2(O)C[C@@](C)(OC(C)=O)[C@H](OC(=O)c3ccccc3)[C@@H]2[C@H]1OC(C)=O` yielded an SSC (Lymphoma cell line [2]) of 333.78, an FL-1 (Lymphoma cell line [4]) of 90.12 and an FSC (Lymphoma cell line [5]) of 625.31. It also gave an SSC (Lymphoma cell line [13]) of 335.77, a Fluorescence activity ratio (Lymphoma cell line [6]) of 6.3 and an FL-1 (Lymphoma cell line [14]) of 32.37. It also gave a Fluorescence activity ratio (Lymphoma cell line [15]) of 2.26 and an FSC (Lymphoma cell line [16]) of 638.02.
